In ChEMBL document CHEMBL4477237, “Structure-Based Design of β5c Selective Inhibitors of Human Constitutive Proteasomes” (J Med Chem, 2016):

Legend:
Format in all cases: cell-based
[1] = species: Homo sapiens; assay: Selectivity ratio of IC50 for immunoproteasome 20s subunit beta5 in human Raji cells to IC50 for constitutive proteasome 20s subunit beta5 in human Raji cells
Summary of the method: (§1)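 Initial screen in Raji cell extracts. Inhibitor at 0.01, 0.1, 1.0 and 10.0 µM final for 1 h at 37 °C, then ABP cocktail 1 h. In-gel fluorescence of β5c/β5i bands normalized to mock-treated extract, giving residual activity. Run once. IC50s from this screen feed the β5i/β5c ratio.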

[2] = target: T1, Proteasome Macropain subunit MB1 (Homo sapiens, UniProt P28074); assay: Inhibition of catalytic activity of constitutive proteasome 20s subunit beta5 in human Raji cells incubated for 1 hr by BODIPY(TMR)-NC-005-VS probe based competitive activity based protein profiling assay
T1 sequence (P28074 whole entry): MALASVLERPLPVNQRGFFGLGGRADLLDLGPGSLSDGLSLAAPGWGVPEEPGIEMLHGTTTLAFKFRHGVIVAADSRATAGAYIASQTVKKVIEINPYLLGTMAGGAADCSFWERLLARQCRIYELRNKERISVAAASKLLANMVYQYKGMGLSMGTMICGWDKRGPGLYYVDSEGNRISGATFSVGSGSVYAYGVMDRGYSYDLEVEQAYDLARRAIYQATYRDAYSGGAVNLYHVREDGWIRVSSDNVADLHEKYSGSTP

[3] = target: T2, Proteasome Macropain subunit MB1 (Homo sapiens) (UniProt P28074); assay: Inhibition of catalytic activity of constitutive proteasome 20s subunit beta5 in human Raji cells assessed as residual activity at 0.01 uM incubated for 1 hr by BODIPY(TMR)-NC-005-VS probe based activity based protein profiling assay relative to control; summary of the method: as §1
T2 sequence (whole entry): T1 sequence (P28074 whole entry)

## CC(C)C[C@H](NC(=O)[C@H](Cc1ccccc1)NC(=O)[C@H](CCC1CCCCC1)NC(=O)[C@H](Cc1ccccc1)N=[N+]=[N-])C(=O)[C@@]1(C)CO1
[1]
  Ratio IC50: 1
[2]
  IC50: 36 nM

## CC1=C(C(=O)N[C@H](C)C(=O)N[C@@H](Cc2c[nH]c3ccccc23)C(=O)N[C@@H](CC2CCCCC2)C(=O)[C@@]2(C)CO2)Cc2ccccc21
[2]
  IC50: > 1000 nM

## C[C@H](NC(=O)[C@H](Cc1ccccc1)NC(=O)[C@H](Cc1ccc(-c2ccccc2)cc1)NC(=O)[C@H](Cc1ccccc1)N=[N+]=[N-])C(=O)[C@@]1(C)CO1
[1]
  Ratio IC50: > 13
[2]
  IC50: < 10 nM

## CC(C)C[C@H](NC(=O)[C@H](Cc1ccccc1)NC(=O)[C@H](CC(C)(C)C)NC(=O)[C@H](Cc1ccccc1)N=[N+]=[N-])C(=O)[C@@]1(C)CO1
[1]
  Ratio IC50: 4
[2]
  IC50: 18 nM

## C[C@H](NC(=O)[C@H](Cc1ccccc1)NC(=O)[C@H](CC1CCC(C2CCCCC2)CC1)NC(=O)CN1CCOCC1)C(=O)[C@@]1(C)CO1 (stereo partly specified)
[1]
  Ratio IC50: > 8
[2]
  IC50: 1230 nM

## C[C@H](NC(=O)[C@H](Cc1ccccc1)NC(=O)[C@H](C[C@H]1CC[C@@H](c2ccccc2)CC1)NC(=O)[C@H](Cc1ccccc1)N=[N+]=[N-])C(=O)[C@@]1(C)CO1
[1]
  Ratio IC50: 165
[2]
  IC50: 71 nM

## CC(C)C[C@H](NC(=O)[C@H](Cc1ccccc1)NC(=O)[C@H](CC1CCC2CCCCC2C1)NC(=O)[C@H](Cc1ccccc1)N=[N+]=[N-])C(=O)[C@@]1(C)CO1 (stereo partly specified)
[1]
  Ratio IC50: > 2.5
[2]
  IC50: < 10 nM
[3]
  Activity: 36%

## C[C@H](NC(=O)[C@H](Cc1ccccc1)NC(=O)[C@@H](NC(=O)[C@H](Cc1ccccc1)N=[N+]=[N-])[C@H](C)OC(C)(C)C)C(=O)[C@@]1(C)CO1
[2]
  IC50: > 10000 nM

## CC(C)C[C@H](NC(=O)[C@H](Cc1ccccc1)NC(=O)[C@@H](NC(=O)[C@H](Cc1ccccc1)N=[N+]=[N-])C1CCCCC1)C(=O)[C@@]1(C)CO1
[1]
  Ratio IC50: 2
[2]
  IC50: 33 nM

## COc1ccc(C[C@H](NC(=O)[C@H](CC23CC4CC(CC(C4)C2)C3)NC(=O)CN2CCOCC2)C(=O)N[C@@H](CC(C)C)C(=O)[C@@]2(C)CO2)cc1
[1]
  Ratio IC50: 1
[2]
  IC50: 853 nM

## CC(C)C[C@H](NC(=O)[C@H](Cc1ccccc1)NC(=O)[C@H](CC1CCCCC1)NC(=O)[C@H](Cc1ccccc1)N=[N+]=[N-])C(=O)[C@@]1(C)CO1
[1]
  Ratio IC50: > 5
[2]
  IC50: < 10 nM

## C[C@H](NC(=O)[C@H](Cc1ccccc1)NC(=O)[C@H](C[C@H]1CC[C@H](c2ccccc2)CC1)NC(=O)[C@H](Cc1ccccc1)N=[N+]=[N-])C(=O)[C@@]1(C)CO1
[1]
  Ratio IC50: 2250
[2]
  IC50: 3.8 nM

## COc1ccc(C[C@H](NC(=O)[C@H](CC2CCCCC2)NC(=O)CN2CCOCC2)C(=O)N[C@@H](CC(C)C)C(=O)[C@@]2(C)CO2)cc1
[1]
  Ratio IC50: 2
[2]
  IC50: 119 nM

## COc1ccc(C[C@H](NC(=O)[C@H](CC23CC4CC(CC(C4)C2)C3)NC(=O)CN2CCOCC2)C(=O)N[C@@H](C)C(=O)[C@@]2(C)CO2)cc1
[1]
  Ratio IC50: > 12
[2]
  IC50: 853 nM

## CC(C)C[C@H](NC(=O)[C@H](Cc1ccccc1)NC(=O)[C@H](CC1CC2CCC1C2)NC(=O)[C@H](Cc1ccccc1)N=[N+]=[N-])C(=O)[C@@]1(C)CO1 (stereo partly specified)
[1]
  Ratio IC50: > 3
[2]
  IC50: < 10 nM
[3]
  Activity: 24%

## CC(C)C[C@H](NC(=O)[C@H](Cc1ccccc1)NC(=O)[C@H](CC1CCCC2CCCCC21)NC(=O)[C@H](Cc1ccccc1)N=[N+]=[N-])C(=O)[C@@]1(C)CO1 (stereo partly specified)
[1]
  Ratio IC50: > 1.5
[2]
  IC50: < 10 nM
[3]
  Activity: 40%

## C[C@H](NC(=O)[C@H](Cc1ccccc1)NC(=O)[C@H](CC1CCCCC1)NC(=O)[C@H](Cc1ccccc1)N=[N+]=[N-])C(=O)[C@@]1(C)CO1
[1]
  Ratio IC50: > 175
[2]
  IC50: 57 nM

## C[C@H](NC(=O)[C@H](Cc1ccccc1)NC(=O)[C@H](C[C@H]1CC[C@@H](C2CCCCC2)CC1)NC(=O)[C@H](Cc1ccccc1)N=[N+]=[N-])C(=O)[C@@]1(C)CO1
[2]
  IC50: 710 nM
